Measured values from paper PMC5546011 (Journal of medicinal chemistry, 2017).
Entries after “also recorded” stand apart in the source; their conditions may differ. Read-outs that look alike come from different tables or passages of the source.

Key:
human κ-opioid receptor [1] = biological target: T1, human κ-opioid receptor (Homo sapiens, UniProt P41145); conditions: result in words; cited from earlier work
mice [2] = experiment: Warm-water tail-withdrawal assay; assay type: in vivo; conditions: 50°C warm-water tail withdrawal, 2 mg/kg i.p.
mice [3] = experiment: Intradermal formalin assay; assay type: in vivo
human κ-opioid receptor [4] = biological target: T1, human κ-opioid receptor; experiment: Inhibition of forskolin-induced cAMP accumulation, KOR; assay type: cell-based; conditions: result in words
human μ-opioid receptor = human μ-opioid receptor (Homo sapiens, UniProt P35372); experiment: Inhibition of forskolin-induced cAMP accumulation, MOR; assay type: cell-based
Sequence of human μ-opioid receptor (P35372 whole entry): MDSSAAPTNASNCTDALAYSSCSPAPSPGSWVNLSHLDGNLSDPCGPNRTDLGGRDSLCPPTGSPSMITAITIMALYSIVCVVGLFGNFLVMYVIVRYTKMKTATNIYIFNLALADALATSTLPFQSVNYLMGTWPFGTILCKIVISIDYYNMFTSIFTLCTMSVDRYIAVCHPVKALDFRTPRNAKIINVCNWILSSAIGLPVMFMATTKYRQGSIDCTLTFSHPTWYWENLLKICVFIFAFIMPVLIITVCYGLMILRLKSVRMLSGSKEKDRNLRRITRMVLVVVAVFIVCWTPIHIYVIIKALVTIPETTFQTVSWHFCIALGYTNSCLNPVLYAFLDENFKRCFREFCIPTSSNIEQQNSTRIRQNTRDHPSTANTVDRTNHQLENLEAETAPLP
Summary of the method: (§1)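 CHO-K1 HitHunter cells stably expressing human δ- or μ-opioid receptor, kept in F-12 with 10% FBS, 1% penicillin/streptomycin/L-glutamine and 800 μg/mL Geneticin at 37 °C, 5% CO2. cAMP accumulation was normalised to vehicle and forskolin-only controls.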

[5] = Rat liver microsomal stability; conditions: rat liver microsomes 0.25 mg/mL, 10 μM compound, no NADPH, 37°C; result in words
human δ-opioid receptor = human δ-opioid receptor (Homo sapiens, UniProt P41143); experiment: Inhibition of forskolin-induced cAMP accumulation, DOR; assay type: cell-based
Sequence of human δ-opioid receptor (P41143 whole entry): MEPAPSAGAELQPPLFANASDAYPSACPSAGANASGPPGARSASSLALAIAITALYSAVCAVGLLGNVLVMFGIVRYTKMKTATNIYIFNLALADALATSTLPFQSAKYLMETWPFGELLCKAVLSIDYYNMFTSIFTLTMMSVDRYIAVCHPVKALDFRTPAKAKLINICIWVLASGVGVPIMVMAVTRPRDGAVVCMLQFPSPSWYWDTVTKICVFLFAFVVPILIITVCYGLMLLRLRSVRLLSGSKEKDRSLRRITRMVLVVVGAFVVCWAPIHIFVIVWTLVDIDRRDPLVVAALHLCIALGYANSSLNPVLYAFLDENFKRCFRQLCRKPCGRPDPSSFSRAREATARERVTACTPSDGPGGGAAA
Summary of the method: as §1

[6] = 2% intradermal formalin, mice, i.p., vs vehicle/formalin controls
[7] = 2% intradermal formalin, mice, i.p., result in words
[8] = 2% intradermal formalin, mice, vs vehicle/formalin controls, result in words

T1 sequence (P41145 whole entry): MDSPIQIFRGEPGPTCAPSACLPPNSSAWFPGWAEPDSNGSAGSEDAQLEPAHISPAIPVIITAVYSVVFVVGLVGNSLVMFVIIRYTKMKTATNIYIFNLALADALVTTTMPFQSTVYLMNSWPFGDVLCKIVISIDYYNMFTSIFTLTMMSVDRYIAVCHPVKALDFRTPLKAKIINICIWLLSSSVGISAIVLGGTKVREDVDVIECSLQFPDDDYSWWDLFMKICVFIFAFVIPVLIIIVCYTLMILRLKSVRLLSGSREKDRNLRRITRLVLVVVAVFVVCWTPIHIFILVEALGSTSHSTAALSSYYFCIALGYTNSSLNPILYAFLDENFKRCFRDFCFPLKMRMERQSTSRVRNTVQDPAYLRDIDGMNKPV

Compound	time of significant analgesic effect compared to vehicle (%MPE time course) (mice [2])	time of significant reduction of phase two pain (mice [3]; [6])	AUC of phase one (0-15 min) pain (mice [3]; [7])	AUC of phase two (15-60 min) pain (mice [3]; [7])	footpad edema at 60 min (mice [3]; [8])	percent remaining at 150 minutes, absence of NADPH [5]	also measured
COC(=O)[C@@H]1C=C(OC(=O)c2ccccc2)C(=O)[C@H]2[C@@]1(C)CC[C@H]1C(=O)O[C@H](c3ccoc3)C[C@]21C [Kurkinorin]	–	–	–	–	–	–	KOR activity (human κ-opioid receptor [1]): no KOR activity
COC(=O)[C@@H]1C[C@H](OC(C)=O)C(=O)[C@H]2[C@@]1(C)CC[C@H]1C(=O)O[C@H](c3ccoc3)C[C@]21C [compound 9, salvinorin A, reference compound]	5 to 30 min	20 to 50 min	significant reduction	significant reduction	significant reduction in edema	–	–
COC(=O)[C@@H]1CCC(=O)[C@H]2[C@@]1(C)CC[C@H]1C(=O)O[C@H](c3ccoc3)C[C@]21C [compound 11, Methyl (2S,4aR,6aR,7R,10aS,10bR)-2-(furan-3-yl)-6a,10b-dimethyl-4,10-dioxododecahydro-2H-benzo[f]isochromene-7-carboxylate]	–	–	–	–	–	–	KOR activity (human κ-opioid receptor [4]): complete loss of KOR activity; also recorded: completely inactive
COC(=O)[C@@H]1C[C@]2(CCC(=O)O2)C(=O)[C@H]2[C@@]1(C)CC[C@H]1C(=O)O[C@H](c3ccoc3)C[C@]21C [compound 14, Methyl (2S,4aR,6aR,7R,9R,10aS,10bR)-2-(furan-3-yl)-6a,10b-dimethyl-4,5′,10-trioxododecahydro-2H,3′H,4H-spiro[benzo[f]isochromene-9,2′-furan]-7-carboxylate]	10 to 30 min	20 to 45 min	not significantly different from vehicle	reduced phase two pain	significant reduction in edema	less metabolized than 9	EC50 (human μ-opioid receptor): > 10 µM; time of significant attenuation of phase one pain (mice [3]; [6]): 10 min; effect on formalin pain behavior after pre-treatment with nor-BNI (mice [3]; KOR antagonist nor-BNI 10 mg/kg s.c. 24 hours prior, result in words): prevented; EC50 (human δ-opioid receptor): > 10 µM
COc1ccc2c(c1)[C@]13CCCC[C@@H]1[C@H](C2)N(C)CC3 [dextromethorphan, dextromethorphan hydrobomide, reference compound]	–	–	–	–	–	not metabolized	–
